Source: PubChem BioAssay
Env fusion inh: inhibitors of HIV Env-mediated cell fusion | inhibition, % at 12.3 µM | HeLa-JRFL Env/CEM21 cell fusion, luciferase | 360,000 tested, 1.1% active | AID 651610;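 active = mean replicate inhibition score of at least 50 and every replicate individually at or above 50; inconclusive = only one of the two criteria met; inactive = mean below 50 and not all replicates reaching 50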
Ecoli rRNA inh: selective bacterial rRNA inhibition in E. coli. E. coli WT GFP vs humanized-ribosome RFP mutants, fluorescence, 24 h; hits give low values; DMSO median 0, no signal -100. GFP signal change (wild-type ribosome), % (test concentration not listed). 350,000 tested, 1.6% active. AID 720706;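 active = significant combined selectivity score with lowered wild-type GFP, culture density cut under 30%, mutant RFP and density less affected; inactive = any of these conditions unmet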
FGF22 binding: shifts melting point of recombinant human FGF22 | Q9HCT0 | recombinant FGF22 thermal shift, SYPRO orange fluorescence; percent of sucrose octasulfate shift, DMSO zero | activity (Tm shift, normalised), % at 9.99 µM | 340,000 tested, 1.5% active | AID 651658;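 active = mean Tm shift, scaled 0 neutral to 100 positive control, at about 1.3% or above, every replicate too, limit read from the data; inconclusive = no clear call, values can overlap the other calls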
Cneo AK release: causes C. neoformans cell lysis. AID 651654. 360,000 tested, 0.2% active. adenylate kinase release luminescence, 4 h; normalised: neutral wells 0, clomiphene wells 100. lysis activity, % at 15 µM;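 active = mean lysis activity across replicates of at least 80%, whatever share of replicates individually reach that level; inactive = mean lysis activity below 80%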
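Signal: Adenylate kinase release luminescence | Assay system: Log-phase Cryptococcus neoformans yeast cells | Input: Cells at 5 × 10^6 per mL | Buffer or medium: Fresh YPD growth medium | Compound: Single dose | Schedule: Static 4 h at 37 °C with compound, 1 h detection | Controls: Clomiphene | Read-out: Luminescence rise reflecting yeast cell lysis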
ERAP1 HTS inh: inhibitors of human ERAP1 aminopeptidase; 340,000 tested, 0.15% active; inhibition, % at 10.7 µM; recombinant ERAP1, Leu-AMC fluorescence, 60 min; Q9NZ08;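 active = mean replicate inhibition of at least 30%, or all replicates individually reaching that 30% level; inactive = mean below 30% and not every replicate reaching it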
Target sequence (Q9NZ08 whole entry, looked up): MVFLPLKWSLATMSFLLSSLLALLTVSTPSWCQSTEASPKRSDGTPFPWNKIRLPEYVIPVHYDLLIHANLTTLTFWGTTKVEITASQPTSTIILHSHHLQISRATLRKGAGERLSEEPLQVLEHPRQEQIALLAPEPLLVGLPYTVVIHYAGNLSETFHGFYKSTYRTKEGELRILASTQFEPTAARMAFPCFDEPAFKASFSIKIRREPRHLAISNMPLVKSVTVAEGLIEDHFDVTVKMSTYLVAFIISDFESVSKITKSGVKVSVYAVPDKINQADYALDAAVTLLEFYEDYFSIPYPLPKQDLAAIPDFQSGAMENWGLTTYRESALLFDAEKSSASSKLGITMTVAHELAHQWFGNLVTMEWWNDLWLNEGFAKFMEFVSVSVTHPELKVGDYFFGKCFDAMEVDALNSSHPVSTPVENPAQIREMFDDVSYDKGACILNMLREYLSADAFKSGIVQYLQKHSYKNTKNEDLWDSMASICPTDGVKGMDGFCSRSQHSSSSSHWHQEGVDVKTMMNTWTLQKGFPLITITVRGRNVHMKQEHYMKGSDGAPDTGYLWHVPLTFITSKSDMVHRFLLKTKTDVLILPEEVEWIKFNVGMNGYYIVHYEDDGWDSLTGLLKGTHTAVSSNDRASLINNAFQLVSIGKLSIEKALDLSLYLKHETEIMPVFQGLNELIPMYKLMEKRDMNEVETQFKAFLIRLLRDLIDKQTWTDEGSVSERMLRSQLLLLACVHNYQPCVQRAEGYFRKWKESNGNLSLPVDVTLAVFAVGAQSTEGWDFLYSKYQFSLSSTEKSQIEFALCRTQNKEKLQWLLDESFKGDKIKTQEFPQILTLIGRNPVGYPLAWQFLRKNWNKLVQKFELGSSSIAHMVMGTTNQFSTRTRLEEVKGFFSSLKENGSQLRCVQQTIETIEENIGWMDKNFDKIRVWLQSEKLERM
PGC1a acetyl inh: PGC1a acetylation modulation, inhibitor mode; U2OS PGC1a acetylation, AlphaScreen anti-acetyl-lysine; with virally co-expressed GCN5 acetyltransferase; AID 651687; 350,000 tested, 0.17% active; inhibition, % at 15.6 µM;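 active = every replicate shows inhibition of at least 40%; inconclusive = mean inhibition at least 40% but some replicate below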
Hits are given with their value; - = inactive; ? = inconclusive; . = no result shown; [ ] = remark or other dose. Rows were chosen to be rich in hits. Some 3.5% of all compounds tested hit in one or more screens of this group.

SMILES	Env fusion inh	Ecoli rRNA inh	FGF22 binding	Cneo AK release	ERAP1 HTS inh	PGC1a acetyl inh
N#Cc1cc2c(nc1SCC(O)CS(=O)(=O)Cc1ccccc1)CCCC2 (stereo not given)	.	-35	-	-	-	-
S=C1Nc2ccccc2CS1	-	-	-	-	-	.
COc1ccccc1C(=O)NC(=S)Nc1ccc(NC(=O)c2ccco2)cc1	-	-	1.5	-	-	-
Cc1ccc(CS(=O)Cc2ccc(C(=O)NCCCc3ccccc3)o2)cc1 (stereo not given)	-	-	-	-	-	-
Cc1nc2nc(-c3ccc(F)cc3)cn2nc1C	-	-	-	.	-	.
COCC(=O)Nc1ccc2c(c1)OC[C@@H](C)N(C(=O)Cc1cccnc1)C[C@H](C)[C@@H](OC)CN(C)C2=O	.	-	-	91.8	-	-
O=C(c1ccc2ncsc2c1)N1CCN(c2nc3ccccc3s2)CC1	76.0	-	-	-	-	.
Cc1ccc(C(=O)NC(=O)CSc2nnc(C)s2)cc1	-	-	-	-	-	-
COc1cccc(NC(=O)c2ccc3c(c2)N(CC(=O)N2CCCCC2)C(=O)C(C)(C)O3)c1	-	.	.	-	.	-
COc1ccccc1C(=O)Nc1nc(-c2ccc(S(=O)(=O)N3CCOCC3)cc2)cs1	96	.	.	-	.	-
O=C(c1ccc(F)cc1)C1CCN(CCCn2c(=O)[nH]c3ccccc32)CC1	-	.	-	.	-	.
CCCCNC(=S)N/N=C/c1ccc(C#N)cc1	-	-	-	85.9	-	-
CCCCN(C(=O)c1cnc2n(c1=O)CCS2)c1ccccc1	-	-	-	-	-	-
CC1(C2CC2)NC(=O)N(CC(=O)NCC(=O)Nc2ccc(F)c(F)c2F)C1=O (stereo not given)	-	-	-	-	-	.
CC(C)CC(COCc1ccc(C(F)(F)F)cc1)N1CCN(C(=O)c2ccc(C(F)(F)F)cc2)CCC1=O (stereo not given)	57.5	-	-	-	-	-
C[C@@H]1CCCCO[C@@H](CN(C)C(=O)Nc2cccc3ccccc23)[C@@H](C)CN([C@@H](C)CO)C(=O)c2cc(NC(=O)Nc3cccc4ccccc34)ccc2O1	-	-	-	-	-	-
Cc1nn(CC(=O)NC2C(=O)N3C(C(=O)O)=C(CSc4nnnn4C)CSC23)cc1Br (stereo not given)	-	-	-	.	-	-
Cn1c(Cn2c(=O)sc3ccccc32)nnc1SCC(=O)NCc1ccc2c(c1)OCO2	-	-	-	-	.	-
Cc1cc(C)c(NC(=O)c2ccc(S(=O)(=O)N(C)C)cc2)c(C)n1	.	-	-	-	-	50
CCN(CC)CCOC(=O)c1ccc(NC(=O)COc2cc(=O)n(CC)c3ccccc23)cc1	-	-	.	.	-	-
CCOc1ccc2c(=O)c(Oc3ccccc3)c(C)oc2c1	.	.	.	.	.	-
Cc1nn(C)c(C)c1CN(C)S(=O)(=O)c1ccc2ccccc2c1	72	.	.	-	.	-
COc1ccccc1C(OC(=O)c1ccco1)C(=O)NCc1ccc(F)cc1 (stereo not given)	-	-	-	-	-	-
N#Cc1c(-c2ccccc2Cl)c2c([nH]c1=O)-c1ccccc1OC2	-	-23.9	-	-	-	-
NC(=O)c1cc(C(=O)c2ccc(Cl)cc2Cl)c[nH]1	-	-	44	.	-	-
SMILES	Env fusion inh	Ecoli rRNA inh	FGF22 binding	Cneo AK release	ERAP1 HTS inh	PGC1a acetyl inh
COc1ccc(Nc2nc3ccccc3nc2NS(=O)(=O)c2cccs2)cc1	-	.	.	-	.	-
COc1ccccc1CN1CC(C(=O)NCc2nccn2C)CCC1=O (stereo not given)	-	-	-	-	-	-
C[C@@H]1CN([C@H](C)CO)C(=O)c2cc(C3=CCCCC3)cnc2O[C@H]1CN(C)C(=O)Cc1cccnc1	-	-	-	104	-	-
NC(=O)C1CCN(C(=O)/C=C/c2cccc(Br)c2)CC1	-	-	-	-	-	-
CC(C)Cn1c(N)c(C(=O)COC(=O)c2ccc(Br)cc2)c(=O)n(C)c1=O	-	.	-	-	-	-
CCC(=O)Nc1ccc2c(c1)C(=O)N(C)C[C@H](OC)[C@@H](C)CN[C@H](C)CO2	.	-	-	83.8	-	-
CCCCSc1nnc(-c2ccccc2NC(C)=O)c(=O)[nH]1	-	-	43	.	-	.
CN1C(=O)N(C)C(c2cccc([N+](=O)[O-])c2)C2=C1CCCC2=O (stereo not given)	-	-	-	-	-	.
C[C@@H]1CCCCO[C@@H](CN(C)C(=O)C2CCCCC2)[C@@H](C)CN([C@H](C)CO)C(=O)c2cc(NC(=O)CCCCCC(=O)Nc3ccccc3N)ccc2O1	-	-	-	-	-	-
Cn1c(=O)cc(SCC(=O)NCCCN2CCN(c3ccc(F)cc3)CC2)c2ccccc21	-	.	.	.	.	.
Cc1ccc(S(=O)(=O)N2C[C@]3(O)C[C@@H]4C(=O)N(c5ccccc5)C(=O)[C@@H]4C[C@]3(OC(=O)Nc3cccs3)C2)cc1	-	-	43	-	-	-
Cc1ccc(NC(=O)CSc2nn(-c3ccc(Cl)cc3)c(=S)s2)cc1S(=O)(=O)N(C)C	82.7	-	-	-	-	-
CCC(=O)Nc1ccc2c(c1)C(=O)N(C)C[C@@H](OC)[C@H](C)CN[C@H](C)CO2	.	-	-	-	-	-
O=C(NCCCN1CCOCC1)c1cnccn1	-	-	-	.	-	.
CCN(CC)CC(C)(C)C(=O)/C=C/c1ccc(/C=C/C(=O)C(C)(C)CN(CC)CC)cc1	55.2	-14.2	-	.	-	.
CCCCC1CCC(C(=O)OC(C)C(=O)Nc2ccc(NC(C)=O)cc2)CC1 (stereo not given)	-	-	-	-	75	-
COc1ccccc1/C=C1\SC(=S)N(C(C(=O)O)c2ccccc2)C1=O (stereo not given)	-	-37	-	.	-	-
C[C@H]1CN([C@@H](C)CO)C(=O)c2c(c3ccccc3n2C)-c2ccccc2CO[C@H]1CN(C)Cc1cccc(F)c1	66.6	-	-	-	.	-
CC(=O)Nc1cccc(NC(=O)Nc2ccc(C(C)=O)cc2)c1	-	.	.	-	.	-
COC(=O)C(=C/C=C/c1cccnc1)C(=O)OC	-	.	43.3	-	-	.
O=C(CSc1nnc(COc2ccc(Cl)cc2)o1)N(c1ccccc1)C1CCS(=O)(=O)C1 (stereo not given)	65	.	-	-	-	-
Cc1ccc2cc(C)c3nnc(SCC(=O)c4cccs4)n3c2c1C	-	-39	-	.	-	.
Cc1cc(C)n2c(SCC(O)=C(C#N)c3nc4ccccc4[nH]3)nnc2n1	-	-	-	-	-	-
COc1ccc(NC(=O)Nc2cccc3c2O[C@H](CN(C)S(=O)(=O)c2ccc(OC)cc2)[C@H](C)CN([C@H](C)CO)C3=O)cc1	-	-	-	-	-	-
Fc1ccc(-c2nc3c4ccccc4ccn3c2Cc2ccsc2)cc1	56.6	.	-	-	-	-
Cn1c(=O)n(Cc2ccccc2F)c(=O)c2c1nc1n2CCN1Cc1ccco1	-	-	43.0	-	-	-
CCC(=O)NCCCc1nc(-c2ccccc2)no1	-	-	-	-	.	-
